The source of these data is ChEMBL document CHEMBL1138589, “Development of novel aminoglycoside (NB54) with reduced toxicity and enhanced suppression of disease-causing premature stop mutations” (J Med Chem, 2009).

The subject of series [1] is Escherichia coli. The series is described as follows: Antibacterial activity against Escherichia coli R477-100 by double-microdilution method. The format is functional. (In general: In broth dilution the organism is exposed to a series of concentrations in liquid medium.)
The subject of series [2] is HEK293. Put plainly: (§1) Toxicity against HEK293 cells. The format is cell-based. The note with it: human, hek293; read-out: LC50 (the source's name).
In series [3] the test system is MDCK. Put plainly: (§2) Toxicity against MDCK cells. The format is cell-based, Canis lupus familiaris. The note with it: dog, mdck; read-out: LC50 (the source's name).
Series [4] relates to Nucleic Acid. Put plainly: Suppression of PCDH15 R3X nonsense mutant cDNA translation in african green monkey COS7 cells at 1 mg/mL. The format is cell-based. The note with it: COS-7. The method in brief:
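Dual luciferase reporter carrying PCDH15-R3X transfected into COS-7 cells by lipofection. Compound added 5 h post-transfection. Luciferase activity measured with a dual luciferase assay system, and readthrough calculated by a previously described method.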

Series [5] is described as follows: Ototoxicity in mouse organ of Corti cochlear explants assessed as inner hair cell loss at 0.1 mM by F-actin staining. The format is toxicity. To be noted: 100 µM. In outline:
(§3)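 Cochlea dissected from postnatal day 3 mice; organ of Corti/spiral ganglion flat preparation cultured serum-free (BME, supplement, 1% BSA, 2 mM glutamine, glucose, penicillin) at 37°C, 5% CO2, 24 h before medium swapped for drug-containing medium. Fixed in 4% paraformaldehyde, permeabilized with Triton X-100, blocked with goat serum, F-actin stained with fluorescent phalloidin; basal segments examined.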

In series [6] the test system is Mus musculus. Put plainly: Acute toxicity in iv dosed BALB/c mouse assessed as mortality administered as single dose after 4 days. The format is organism-based. The note with it: in vivo, 96 h. In outline:
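Male BALB/c mice, […] (18-20 g), 12 h light/dark cycle at 20-22 °C, food and water ad libitum. Single intravenous tail-vein injection of 150 µL of drug in PBS (pH 7), 8 animals per concentration. Appearance, behaviour and mortality were monitored for 4 days, and LD50 was derived by the Reed and Muench method.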

A short description of series [7]: Ototoxicity in mouse organ of Corti cochlear explants assessed as outer hair cell loss at 1 mM by F-actin staining. The format is toxicity. To be noted: 1000 µM. The method in brief:
as §3

Series [8] deals with Ribosomal RNA A-site. The series is described as follows: Binding affinity to human cytoplasmic ribosomal RNA A-site assessed as thermal stability at compound/RNA ratio of 5 by UV melting profile method. The format is nucleic-acid assay. In outline:
(§4)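 UV melting of RNA A-site model oligonucleotide, 2 µM in strand, drug 0 to 10 µM, in 10 mM EPPS (pH 7.0), 10 mM NaCl. RNA preheated 85 °C 5 min and slowly cooled. Absorbance read at 274 nm, 1 cm path, 0.5 °C steps with 1.5 min equilibration per step; ΔTm derived.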

In series [9] the test system is Nucleic Acid. The series is described as follows: Suppression of IDUA Q70X nonsense mutant cDNA translation in TNT rabbit reticulocyte lysate transcription translation system at 25 to 100 uM at 30 degC after 90 mins by luciferase reporter gene assay. The method in brief: (§5)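 A dual luciferase reporter plasmid carrying the nonsense-mutation context was used. Luciferase activities were read with a dual luciferase assay kit after incubation, and readthrough was calculated by a previously described method. Translation inhibition was monitored as the ratio of Renilla luciferase activity with versus without aminoglycoside.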
Background: Reporter assays use an easily measured gene product as a stand-in for the process of interest.

The nature of series [10]: Ototoxicity in mouse organ of Corti cochlear explants assessed as outer hair cell loss at 0.1 mM by F-actin staining. To be noted: 100 µM. The format is toxicity. In outline: as §3
Series [11] in a line: Ototoxicity in mouse organ of Corti cochlear explants assessed as inner hair cell loss at 1 mM by F-actin staining. The format is toxicity. To be noted: 1000 µM. The method in brief:
as §3

Series [12] concerns Nucleic Acid. The series is described as follows: Suppression of PCDH15 R3X nonsense mutant cDNA translation in TNT rabbit reticulocyte lysate transcription translation system at 25 to 100 uM at 30 degC after 90 mins by luciferase reporter gene assay. In outline:
as §5

For series [13], the system named is Nucleic Acid. Put plainly: Suppression of Dystrophin R3381X nonsense mutant cDNA translation in TNT rabbit reticulocyte lysate transcription translation system at 25 to 100 uM at 30 degC after 90 mins by luciferase reporter gene assay. In outline: as §5
The subject of series [14] is Nucleic Acid. Put plainly: Suppression of IDUA W402X nonsense mutant cDNA translation in TNT rabbit reticulocyte lysate transcription translation system at 25 to 100 uM at 30 degC after 90 mins by luciferase reporter gene assay. The method in brief:
as §5

Series [15] concerns Escherichia coli. Put plainly: Inhibition of protein translation in Escherichia coli by coupled transcription/translation assay. The format is functional.
Series [16] is described as follows: Toxicity against african green monkey COS7 cells. The format is cell-based, COS-7. To be noted: chlorocebus aethiops, read-out: LC50 (the source's name).
In series [17] the test system is Nucleic Acid. The series is described as follows: Suppression of PCDH15 R245X nonsense mutant cDNA translation in TNT rabbit reticulocyte lysate transcription translation system at 25 to 100 uM at 30 degC after 90 mins by luciferase reporter gene assay. The method in brief: as §5
A short description of series [18]: Ototoxicity in mouse organ of Corti cochlear explants assessed as inner hair cell loss at 0.2 mM by F-actin staining. The format is toxicity. The note with it: 200 µM. In outline:
as §3

Series [19] relates to Nucleic Acid. Put plainly: Suppression of CFTR W1282X nonsense mutant cDNA translation in TNT rabbit reticulocyte lysate transcription translation system at 25 to 100 uM at 30 degC after 90 mins by luciferase reporter gene assay. In outline: as §5
Series [20] is described as follows: Ototoxicity in mouse organ of Corti cochlear explants assessed as outer hair cell loss at 0.2 mM by F-actin staining. The format is toxicity. The note with it: 200 µM. The method in brief: as §3
For series [21], the system named is Nucleic Acid. The series is described as follows: Suppression of CFTR G542X nonsense mutant cDNA translation in TNT rabbit reticulocyte lysate transcription translation system at 25 to 100 uM at 30 degC after 90 mins by luciferase reporter gene assay. In outline: as §5
Series [22] deals with Nucleic Acid. Put plainly: Suppression of PCDH15 R3X nonsense mutant cDNA translation in african green monkey COS7 cells at 0.25 mg/mL. The format is cell-based. To be noted: COS-7. In outline:
(§6)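 COS-7 cells were lipofected with the dual luciferase construct carrying PCDH15 R3X, and drugs were added 5 h after transfection at varying concentrations. Maximal doses were set from LC50 in COS-7 cells to keep cell viability above 80%. Stop-codon readthrough was read by dual luciferase assay and calculated by a previously described method.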

The nature of series [23]: as §1. The format is cell-based. To be noted: human, HEK293 cells; read-out: LC50 (the source's name).
The nature of series [24]: as §2. The format is cell-based, Canis lupus familiaris. To be noted: dog, MDCK cells; read-out: LC50 (the source's name).
The test system of series [25] is Nucleic Acid. The series is described as follows: Suppression of PCDH15 R3X nonsense mutant cDNA translation in african green monkey COS7 cells at 0.5 mg/mL. The note with it: COS-7. The format is cell-based. The method in brief: as §6
In series [26] the test system is Ribosomal RNA A-site. The series is described as follows: Binding affinity to human cytoplasmic ribosomal RNA A-site. The format is nucleic-acid assay. The method in brief: as §4

In brackets after ≈: the same amount, converted by molar mass.

A word on the MIC: it is the lowest concentration that inhibits growth of the organism. In general, LD50 refers to the dose at which mortality reaches 50%. The term ΔTm denotes the shift of the melting midpoint relative to a reference. What is called IC50 is the concentration that inhibits the measured activity by half. Compound `NCC[C@H](O)C(=O)N[C@@H]1C[C@H](N)[C@@H](O[C@H]2O[C@H](CO)[C@@H](O)[C@H](O)[C@H]2N)[C@H](O[C@@H]2O[C@H](CN)[C@@H](O)[C@H]2O)[C@H]1O` displayed an MIC in series [1] of 588 µM (≈ 327 µg/mL). Besides, the CC50 in [2] is 2800 µM; in series [3], 3300 µM; in series [16] (cos-7), 9300 µM. For the same compound, the Activity is 5.25% in series [4]; “Non-toxic” in series [5]; “Non-toxic” in [7]; 50% in series [9]; “Non-toxic” in series [10]; “Non-toxic” in series [11]. Moreover, the Activity in [12] is 50%; in [13] it was 50%; in series [14] it was 50%; in [17], 50%; in series [18], “Toxic”; in series [19], 50%. Also, the results for the Activity entry in series [20] and in series [21] were “Toxic” and 50%, respectively. Also, in series [6], the LD50 amounted to 500 mg/kg. Moreover, the ΔTm in series [8] came out at 9.7 °C. The IC50 in [15] (Escherichia coli) was determined as 0.159 µM.
Compound GENTAMICIN [listing 1 of 2 here] registered a minimal inhibitory concentration (MIC) in [1] of 6 µM. For the same compound, the Activity amounted to 1.86% in series [22]; 50% in series [9]; 50% in [12]; 50% in series [13]; 50% in series [14]; 50% in series [17]. For the same compound, the Activity in series [19] and in series [21] was 50% throughout.
Consider GENTAMICIN [listing 2 of 2 here], for which the CC50 turned out to be 1100 µM in series [2], 780 µM in series [3] and 750 µM in series [16] (cos-7). Moreover, the LD50 in series [6] worked out at 60 mg/kg. The compound also registered an IC50 in series [15] of 0.02 µM.
The compound `NC[C@@H]1O[C@H](O[C@H]2[C@@H](O)[C@H](O[C@@H]3[C@@H](O)[C@H](N)C[C@H](N)[C@H]3O[C@H]3O[C@H](CO)[C@@H](O)[C@H](O)[C@H]3N)O[C@@H]2CO)[C@H](N)[C@@H](O)[C@@H]1O` [PAROMOMYCIN] registered an MIC in [1] of 22 µM (≈ 13.5 µg/mL). The CC50 was 1200 µM in [23], 1500 µM in series [24] and 1400 µM in series [16] (COS7 cells). The Activity in [25] was 1.62%; in [9], 40%; in [12] it was 40%; in series [13], 40%; in [14] it was 40%; in [17], 40%. Also, the Activity in [19] and in series [21] was 40% each time. Further, the LD50 in series [6] is 80 mg/kg. The compound further had an IC50 in series [15] (Escherichia coli) of 0.056 µM.
In the case of `NC[C@H]1O[C@@H](O[C@@H]2[C@@H](O)[C@H](N)C[C@H](N)[C@H]2O[C@H]2O[C@H](CO)[C@@H](O)[C@H](O)[C@H]2N)[C@H](O)[C@@H]1O`, the MIC in [1] stood at 790 µM (≈ 359 µg/mL). The values for the CC50 in series [23], in series [24] and in [16] (COS7 cells) were 7400 µM, 11500 µM and 10800 µM, respectively. In addition, the Activity in [4] is 2.75%; in [5], “Non-toxic”; in series [7], “Non-toxic”; in series [9], 30%; in series [10] it was “Non-toxic”; in [11], “Non-toxic”. In addition, the Activity in [12] was 30%; in series [13], 30%; in [14] it was 30%; in series [17] it was 30%; in series [18], “Toxic”; in series [19], 30%. Also, the Activity result is “Toxic” in series [20] and 30% in series [21]. Besides, the LD50 in series [6] stood at 240 mg/kg. For the same compound, the thermal shift (ΔTm) in [8] worked out at 4.5 °C. Further, the IC50 in series [15] (Escherichia coli) was 0.415 µM. In series [26], the Ka stood at 4.7 ×10³ /M.
